Peptide text beside a SMILES is read from it.
How the values were obtained:
nude mice = assay: In vivo safety assay; set-up: species or system mouse; details: 10 mg/kg or 20 mg/kg subcutaneously, 24 h after injection
Summary of the method: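 Twelve 6-week-old female athymic NU/NU nude mice were randomised into 3 groups of 4. Groups received 10 or 20 mg/kg test compound injected subcutaneously into the back skin. Serum was assayed for ALT, AST, urea, CREA and UA. Heart, liver, spleen, lung and kidney were examined histologically by H&E. Error bars are SD from 3 biological replicates.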

[1] = tested on: mixed P. aeruginosa–S. aureus biofilms; assay: Clearance of established biofilm; type: cell-based, Pseudomonas aeruginosa + Staphylococcus aureus; details: concentrations <32 μM in PBS, 24 h, 37°C; crystal violet, 595 nm
Summary of the method: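 Preformed mixed P. aeruginosa–S. aureus biofilms were treated with the test compound, with gentamicin as comparator. Residual biomass was stained with crystal violet, and the solubilised dye was read spectrophotometrically at 595 nm. Results are expressed as biofilm percentage. The assay was run in both 96-well round-bottom plates and round-bottom tubes.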

Structure (SMILES): NCCCC[C@H](NC(=O)[C@H](CCCCN)NC(=O)[C@H](Cc1c[nH]c2ccccc12)NC(=O)[C@H](CCCCN)NC(=O)[C@H](CCCCN)NC(=O)[C@H](Cc1c[nH]c2ccccc12)NC(=O)[C@@H](N)Cc1c[nH]c2ccccc12)C(=O)N[C@@H](Cc1c[nH]c2ccccc12)C(=O)N[C@@H](Cc1c[nH]c2ccccc12)C(N)=O [Peptide K6] (H-WWKKWKKWW-NH2)
- Histological examination of heart, liver, spleen, kidneys, lungs (H&E) (nude mice): no abnormalities
- Serum levels of ALT, AST, UA, urea and CREA (nude mice): within normal range

Structure (SMILES): CNC(C)C1CCC(N)C(OC2C(N)CC(N)C(OC3OCC(C)(O)C(NC)C3O)C2O)O1 (stereo not drawn) [Gentamicin, gentamicin]
- Effect on preestablished mixed biofilm [1]: little impact

From article PMC9942841 (Proceedings of the National Academy of Sciences of the …, 2023)
